In PubChem BioAssay:
Active and inactive are the calls of the source.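 The calls were made as follows, unless noted: active = fluorescence slope higher than the sample average by over 3 SD (cut at about -0.22 in these data, passing the limit was not always enough); inactive = the rest.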

Experiments:
[1] = inhibitors of TNFa-induced NFkB p65 translocation, primary screen, imaging, HUVEC, MLSMR starter and 10KST1 sets (AID 438;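 active = inhibition above 20% together with a positive visual image hit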;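 also: compound added about 3h40 before a 20 min TNFalpha stimulation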;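 as to inhibition: signal is the nuclear over cytoplasmic p65 intensity ratio per well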); conditions: HUVEC TNFa-induced p65 nuclear translocation; cell count: measured here: nuclei count (cytotoxicity indicator), at 2.08 µM; inhibition: at 2 µM, stronger effect = higher value, 0% TNFa-plus-vehicle, 100% no-TNFa wells
[2] = inhibitors of E-selectin induction by TNFa, primary screen, imaging, HUVEC, immunofluorescence, MLSMR starter and 10KST1 sets (AID 487;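 active = visually confirmed hit in the image check and inhibition above 20%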;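 as to inhibition: signal is fraction of cell area covered by stained E-selectin grains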;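 as to nuclei count: 100% = median nuclei count of all wells on the same plate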); conditions: HUVEC TNFalpha-induced E-selectin immunofluorescence imaging, at 2 µM; inhibition: stronger effect = higher value; nuclei count: measured here: cell number, toxicity
[3] = DUSP6 inhibitors restoring Erk phosphorylation by chemical complementation, primary imaging in DUSP6-transfected HeLa (AID 609;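 active = compounds giving at least 50% inhibition in the cell-based MKP-3 phosphatase rescue imaging test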;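 as to inhibition: phospho-Erk level distribution per well compared with pooled transfected vehicle control wells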); conditions: HeLa MKP-3 transfected, phospho-Erk imaging KS statistic, at 10 µM, cells stimulated with TPA for 15 min
[4] = molecular target: Dual specificity protein phosphatase 6 (Homo sapiens) (UniProt Q16828); assay: as above; conditions: HeLa MKP-3 transfected, phospho-Erk imaging KS statistic; at 10 µM; stronger effect = higher value; cells stimulated with TPA for 15 min
Dual specificity protein phosphatase 6 (Homo sapiens), sequence (Q16828 whole entry, looked up): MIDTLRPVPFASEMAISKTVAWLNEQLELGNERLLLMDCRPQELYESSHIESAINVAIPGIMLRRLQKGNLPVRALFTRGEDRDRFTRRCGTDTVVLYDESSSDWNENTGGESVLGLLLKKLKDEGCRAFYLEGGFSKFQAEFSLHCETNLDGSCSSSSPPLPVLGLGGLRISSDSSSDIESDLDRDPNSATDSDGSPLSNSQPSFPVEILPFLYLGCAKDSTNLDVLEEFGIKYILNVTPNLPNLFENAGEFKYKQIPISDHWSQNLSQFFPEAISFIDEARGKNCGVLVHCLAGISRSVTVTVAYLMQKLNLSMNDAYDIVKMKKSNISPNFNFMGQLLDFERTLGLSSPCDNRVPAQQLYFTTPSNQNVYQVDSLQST

[5] = molecular target: Voltage-gated potassium channel subunit beta-2 (Rattus norvegicus) (UniProt P62483); assay: KvBeta enzyme negative modulators, primary screen, biochemical, NADPH fluorescence (AID 622); conditions: recombinant KvBeta, 4-cyanobenzaldehyde reduction, at 10 µM, stronger effect = higher value;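 also: slope of raw intensity against log time taken from 70 to 1610 s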
Voltage-gated potassium channel subunit beta-2 (Rattus norvegicus), sequence (P62483 whole entry, looked up): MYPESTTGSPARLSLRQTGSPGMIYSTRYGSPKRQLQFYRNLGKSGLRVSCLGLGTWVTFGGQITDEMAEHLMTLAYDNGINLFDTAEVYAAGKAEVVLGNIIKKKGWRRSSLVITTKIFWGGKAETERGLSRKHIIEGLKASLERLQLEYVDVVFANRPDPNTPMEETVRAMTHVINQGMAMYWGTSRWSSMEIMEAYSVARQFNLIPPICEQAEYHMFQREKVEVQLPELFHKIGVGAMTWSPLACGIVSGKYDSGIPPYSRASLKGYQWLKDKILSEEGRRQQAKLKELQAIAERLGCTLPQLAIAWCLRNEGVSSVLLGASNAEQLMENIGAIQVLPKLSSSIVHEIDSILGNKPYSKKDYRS

[6] = molecular target: Voltage-gated potassium channel subunit beta-2 (Rattus norvegicus) (UniProt P62483); assay: KvBeta positive modulators, primary screen, biochemical, NADPH fluorescence (AID 623;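 active = NADPH fluorescence slope more negative than the mean of all samples by about 3 SD, 99.7% confidence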;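 also: fluorescence intensity change per second fitted from 20 to 320 s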); conditions: Recombinant KvBeta, NADPH fluorescence decrease slope, 10 min; at 10 µM; stronger effect = lower value
[7] = molecular target: Muscarinic acetylcholine receptor M4 (Homo sapiens) (UniProt P08173); assay: compounds altering M4/GIRK thallium flux, either direction, primary screen, M4 allosteric agonist project, cell-based, HEK293 M4/GIRK, BTC-AM (AID 625;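 active = fluorescence slope after compound addition differing from the mean of all tested samples at 99.7% confidence, mostly higher but some lower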;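 also: thallium influx through GIRK channels coupled to M4 in HEK293 cells with BTC-AM dye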); conditions: at 10 µM, actives lie on both sides
Muscarinic acetylcholine receptor M4 (Homo sapiens), sequence (P08173 whole entry, looked up): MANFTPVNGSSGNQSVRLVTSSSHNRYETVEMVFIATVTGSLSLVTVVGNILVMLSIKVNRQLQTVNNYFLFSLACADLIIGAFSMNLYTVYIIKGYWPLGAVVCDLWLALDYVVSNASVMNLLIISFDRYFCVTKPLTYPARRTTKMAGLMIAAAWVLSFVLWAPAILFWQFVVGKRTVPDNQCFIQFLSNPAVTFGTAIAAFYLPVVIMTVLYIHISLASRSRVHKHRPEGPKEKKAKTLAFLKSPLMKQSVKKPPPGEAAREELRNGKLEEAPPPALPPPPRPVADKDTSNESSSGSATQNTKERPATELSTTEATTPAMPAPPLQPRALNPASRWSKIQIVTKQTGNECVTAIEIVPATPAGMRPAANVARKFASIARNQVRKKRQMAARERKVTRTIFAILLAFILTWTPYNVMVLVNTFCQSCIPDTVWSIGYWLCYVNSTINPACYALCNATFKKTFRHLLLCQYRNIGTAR
Procedure, shortened: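 Material: M4/GIRK1/GIRK2 stable HEK293 cell line. Medium: pH 7.3 thallium assay buffer. Dosing: single compound concentration, 10 µM final. Schedule: 1 h dye loading, 2 min kinetic read. Measured by: kinetic fluorescence with BTC-AM dye. Read-out: post-addition slope, 15–24 s, of baseline-normalized fluorescence. Benchmarks: carbachol and DMSO controls.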

[8] = inhibitors of larval lipid processing in zebrafish, primary screen, whole organism, PED6 fluorescence, gall bladder and intestine (AID 686;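 active = a full or partial loss of lipid-probe fluorescence in the fish gall bladder, intestine or both, judged by eye; inactive = no fluorescence loss, or compound toxic to the fish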;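 also: larvae 5 to 7 days old with five fish per well; signal comes from phospholipase A2 cleavage of quenched PED6 carried via bile; overnight exposure to compound and PED6 before scoring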); conditions: Zebrafish larvae PED6 lipid processing, fluorescence scoring; screened at 20 µM (by protocol)
Procedure, shortened: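 System: live zebrafish larvae aged 5-7 days, whole organism; measure: graded gall bladder and intestinal fluorescence inhibition per well; incubation: overnight exposure; reagent: ingested quenched lipid PED6 at 100 nM; signal: By-eye fluorescence microscopy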

[9] = inhibitors of Chlamydomonas gravitaxis, primary screen, whole organism, Chlamydomonas reinhardtii, WT vs cilia-less mutant, absorbance, 96-well (AID 463189;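 active = inhibition at or above 50% relative to wild type and mutant plate controls; inactive = inhibition below 50%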;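 also: 0% = wild type cc124 cells in DMSO and 100% = ciliumless bld1 mutant cells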); conditions: OD600 absorbance, 2 days, at 10 µM, stronger effect = higher value
[10] = measured here: cell density z-score
[11] = measured here: nuclear c-Myc green intensity z-score
[12] = measured here: nuclear pErk red intensity z-score, stronger effect = higher value

SMILES	cell count [1]	inhibition [1]	inhibition [2]	nuclei count [2] [%]	z-score [3, 10]	z-score [3, 11]	z-score [3, 12]	inhibition [4]	fluorescence slope [5]	NADPH fluorescence slope [6]	fluorescence slope [7]	outcome [8]	inhibition [9]
CC(=O)N(Cc1ccccc1)c1ccc(C(=O)O)cc1	486	-9.7% (inactive)	-65.3% (inactive)	95.1	-0.584	0.905	1.49	3.42% (inactive)	-0.454 (inactive)	3.6e-05 (inactive)	0.00471 (inactive)	inactive	18% (inactive)
CCOC(=O)c1[nH]c2ccc(F)cc2c1N=C(C)N(CC)CC	621	-7.1% (inactive)	-132% (inactive)	100	-2.41	0.938	-0.403	1.9e-07% (inactive)	-0.497 (inactive)	-8.7e-05 (inactive)	0.00509 (inactive)	inactive	-19.6% (inactive)
CC(NC(=O)Nc1ncccn1)(C(F)(F)F)C(F)(F)F	705	-8.4% (inactive)	-9.7% (inactive)	107	-2.34	2.27	-1.54	3.97% (inactive)	-0.481 (inactive)	-0.000112 (inactive)	0.00693 (inactive)	inactive	-10.4% (inactive)
C=CCNc1nc(NCc2ccccc2)c(C#N)c2c1CN(C)CC2	592	-6.3% (inactive)	-14.9% (inactive)	156	0.516	-0.0927	0.356	-2.09% (inactive)	-0.407 (inactive)	-5.5e-05 (inactive)	0.00402 (inactive)	inactive	21.1% (inactive)
Cc1cc(=O)n(CCC(=O)O)c2ccccc12	722	-2.6% (inactive)	-33.8% (inactive)	175	1.44	-0.504	-1.75	5.95% (inactive)	-0.48 (inactive)	-8.8e-05 (inactive)	0.0062 (inactive)	inactive	-13% (inactive)
CCCCN1C(=O)C(O)=C(C(C)=O)C1c1ccc(OC)cc1OC (centres undefined)	479	-4.2% (inactive)	-323% (inactive)	189	0.403	-0.372	1.98	-7.28% (inactive)	-0.464 (inactive)	-4.3e-05 (inactive)	0.00466 (inactive)	inactive	-3.96% (inactive)
CC(C)c1nc(NCCN2CCOCC2)c(C#N)c2c1COC(C)(C)C2	401	-10.6% (inactive)	-276% (inactive)	186	-0.66	-0.209	1.4	-0.584% (inactive)	-0.473 (inactive)	-0.000118 (inactive)	0.00407 (inactive)	inactive	71.3% (active)
O=C(c1ccc(-n2cnnn2)cc1)N1CCOCC1	670	-3.5% (inactive)	18.9% (inactive)	171	0.439	-0.115	0.866	4.72% (inactive)	-0.492 (inactive)	-4.1e-05 (inactive)	0.00579 (inactive)	inactive	-1.94% (inactive)
CC1(C(=O)CSc2nc3ccccc3[nH]2)CCC(=O)O1 (centres undefined)	631	-2% (inactive)	-8.2% (inactive)	115	-2.03	-0.005	-0.394	-13.3% (inactive)	-0.508 (inactive)	-1.8e-05 (inactive)	0.0059 (inactive)	inactive	0.18% (inactive)
Cc1cc(CCC(=O)O)c(C)cc1CCC(=O)O	593	0.2% (inactive)	-64.2% (inactive)	149	0.485	1.16	-0.56	5.35% (inactive)	-0.452 (inactive)	-0.000105 (inactive)	0.00588 (inactive)	inactive	1.89% (inactive)
Cc1c(C2CC(=O)N(c3ccccc3)C2=O)[nH]n(-c2ccccc2)c1=O (centres undefined)	618	4.4% (inactive)	-97.6% (inactive)	143	-1.05	0.971	0.084	-7.86% (inactive)	-0.488 (inactive)	-5.3e-05 (inactive)	0.00493 (inactive)	inactive	6.43% (inactive)
O=C1CC(NCc2ccncc2)C(=O)N1c1ccc(Cl)cc1 (centres undefined)	479	2.2% (inactive)	-20.1% (inactive)	150	0.96	-0.274	-0.794	2.71% (inactive)	-0.464 (inactive)	-3.3e-05 (inactive)	0.00465 (inactive)	inactive	25.9% (inactive)
COC(=O)c1ccc(C2/C(=C(\O)c3cccc(OC)c3)C(=O)C(=O)N2CCCN2CCOCC2)cc1 (centres undefined)	620	-10.1% (inactive)	-57.4% (inactive)	150	0.836	-1.51	-1.62	20.2% (inactive)	-0.507 (inactive)	-2e-05 (inactive)	0.00584 (inactive)	inactive	14.7% (inactive)
